Assay outcomes (PubChem)
Rows were chosen to be rich in hits. Some 3.4% of all compounds tested hit in one or more screens of this group.
MEKK3 PB1 HTS: modulators of MEKK3-MEK5 PB1 binding, primary screen, biochemical, wildtype MEKK3, multiplex bead flow cytometry, Alexa488-MEK5; AID 1529, 2009; Mitogen-activated protein kinase kinase kinase 3 (Homo sapiens), Q99759; 290,000 tested, 1.4% active; binding response (% of control), % at 10 µM; bead-based flow cytometry, Alexa488-MEK5 binding to MEKK3; actives lie on both sides; 0 = blocked by unlabeled MEK5, 100 = vehicle;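 active means binding response more than 3 SD above or below the average of its plate-row segment, actives on both sides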;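 further: Alexa488 bead fluorescence after subtracting the streptavidin-only scavenger bead signal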
Target sequence (Q99759 whole entry, looked up): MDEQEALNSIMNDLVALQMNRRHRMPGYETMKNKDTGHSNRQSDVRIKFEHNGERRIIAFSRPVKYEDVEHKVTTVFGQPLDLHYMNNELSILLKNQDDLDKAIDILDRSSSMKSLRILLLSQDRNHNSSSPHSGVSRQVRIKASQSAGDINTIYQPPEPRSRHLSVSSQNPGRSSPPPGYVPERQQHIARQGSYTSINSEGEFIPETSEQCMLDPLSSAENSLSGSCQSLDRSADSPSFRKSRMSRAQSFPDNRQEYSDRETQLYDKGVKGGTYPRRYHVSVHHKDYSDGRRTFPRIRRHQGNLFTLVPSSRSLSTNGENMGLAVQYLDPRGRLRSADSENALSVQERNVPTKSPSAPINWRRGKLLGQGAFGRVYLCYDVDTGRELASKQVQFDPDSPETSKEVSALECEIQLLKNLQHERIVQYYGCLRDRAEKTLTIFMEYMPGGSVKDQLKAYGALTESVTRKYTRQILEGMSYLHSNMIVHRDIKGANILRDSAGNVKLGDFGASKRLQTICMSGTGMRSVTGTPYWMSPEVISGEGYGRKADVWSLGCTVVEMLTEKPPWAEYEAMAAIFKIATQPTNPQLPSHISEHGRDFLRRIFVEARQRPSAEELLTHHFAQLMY
MEKK2wt PB1 HTS: modulators of MEK5 binding to wildtype MEKK2, primary screen, biochemical, multiplex bead flow cytometry, Alexa488-MEK5; Mitogen-activated protein kinase kinase kinase 2 (Homo sapiens), Q9Y2U5; 290,000 tested, 1.1% active; AID 1531, 2009; binding response (% of control), % at 10 µM; Alexa488-MEK5 binding to MEKK2 WT; actives lie on both sides; in the data active means binding response below about 67% or above about 130%
VIM-2 inhibitor: VIM-2 metallo-beta-lactamase inhibitors, primary screen, biochemical, epi-absorbance readout, Pseudomonas aeruginosa enzyme | inhibition, % at 5.6 µM | purified VIM-2, nitrocefin hydrolysis, epi-absorbance fluorescence | 290,000 tested, 0.89% active;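 active means inhibition above the mean of all tested compounds plus 3 SD, cutoff set per screening run, cut at about 7.5% in these data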;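 further: red hydrolysis product quenches plate fluorescence so inhibitors raise well fluorescence; 0% = enzyme with DMSO and 100% = DMSO without enzyme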
IMP-1 inhibitor: IMP-1 metallo-beta-lactamase inhibitors, primary screen, biochemical, epi-absorbance readout, Pseudomonas aeruginosa enzyme; 290,000 tested, 0.45% active; metallo-beta-lactamase IMP-1 (Pseudomonas aeruginosa); purified IMP-1, nitrocefin hydrolysis, epi-absorbance fluorescence; inhibition, % at 5.6 µM;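 active means inhibition above the mean plus 3 SD of all compounds in the same screening run, cut at about 4.5% in these data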;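 further: 0% = IMP-1 with DMSO and 100% = DMSO wells lacking enzyme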
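assay system = purified recombinant IMP-1 metallo-beta-lactamase enzyme | schedule = 15 min preincubation plus 25 min reaction at 25 °C | signal = Epi-absorbance fluorescence, 480 nm excitation, 530 nm emission | read-out basis = percent inhibition from optical density relative to buffer-blank wells | controls = IMP-1 with DMSO as 0%, enzyme-free DMSO as 100%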
MEKK2mut PB1 HTS: MEK5 binding signal on mutant MEKK2 PB1, primary screen, biochemical, multiplex bead flow cytometry, Alexa488-MEK5. Alexa488-MEK5 binding to MEKK2 mutant. percent response, % at 10 µM. 290,000 tested, 0.35% active. AID 1530, 2009; in the data active means percent response above about 24%, passing the limit was not always enough
MEKK2wt confirm: modulators of MEK5 binding to wildtype MEKK2, confirmation, biochemical, single concentration, multiplex bead flow cytometry; shares compounds with MEKK3 PB1 HTS; Alexa488-MEK5 binding to MEKK2 WT; actives lie on both sides; binding response (% of control), % at 10 µM; 5,900 tested, 2.4% active; AID 1892, 2009; in the data active means binding response below about 16% or above about 210%; inactive means in between
MEKK2mut-MEK5: mutant MEKK2 PB1-MEK5 binding signal retest – biochemical, single concentration, multiplex bead flow cytometry, confirmation | shares compounds with MEKK3 PB1 HTS | Alexa488-MEK5 binding to MEKK2 mutant | percent response, % at 10 µM | 5,900 tested, 2% active; in the data active means percent response mostly above about 71%, no sharp cut-off; inactive means mostly below about 38%;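 further: higher means compound restores mutant binding toward wildtype level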
MEKK3-MEK5 inh: MEKK3 wild-type PB1 binding to MEK5, inhibitors, confirmation, biochemical, bead multiplex flow cytometry, single concentration, wildtype; shares compounds with MEKK3 PB1 HTS; binding response (% of control), % at 10 µM; Alexa488-MEK5 binding to MEKK3; hits give low values; 5,900 tested, 1.8% active;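 active means binding response below 72% of control, or above a set upper limit, though filed actives all read lower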;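 further: 100% = DMSO only wells and 0% = binding blocked by excess unlabeled MEK5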
* = called active by the depositor; . = not tested or not shown; [ ] = another dose, or the depositor's remark.

SMILES	MEKK3 PB1 HTS	MEKK2wt PB1 HTS	VIM-2 inhibitor	IMP-1 inhibitor	MEKK2mut PB1 HTS	MEKK2wt confirm	MEKK2mut-MEK5	MEKK3-MEK5 inh
CC[n+]1c(/C=C/N(C)c2ccccc2)sc2ccc(Cl)cc21	83	54*[inhibitor]	1	-2	-14	72	-9	88
Cc1cc(OCC(=O)NCC(O)c2ccccc2)c2c3c(c(=O)oc2c1)CCCC3 (configuration not stated)	101	101	2	-4	3	.	.	.
CCN1C(=O)C(=C/C=C/c2ccco2)C(=O)N(CC)C1=S	86	59*[inhibitor]	-4	5.8*	-3	84	-9	94
CCn1c(O)c(C=NCCN2CCOCC2)c(=O)n(CC)c1=S	93	97	-2	-1	0	.	.	.
CCCCCn1c(=O)c(C(=O)Nc2ccccc2Cl)c(O)c2ccccc21	109	104	-1	-3	4	.	.	.
CCOc1ccc(-c2cc(C)[n+](CCc3ccc(OC)c(OC)c3)c(-c3ccc(OCC)cc3)c2)cc1	113	141*	0	-2	37*	51	-13	86
Cc1ccc2c(c1)C(c1ccccc1)NCC(=O)N2 (configuration not stated)	74*[inhibitor]	88	-2	-4	-11	50	-16	90
CCCCOCCCn1c(N)c(C(=O)OCCOC)c2nc3ccccc3nc21	98	99	-3	-4	3	.	.	.
COc1cc(/C=C/[N+](=O)[O-])ccc1O	96	104	-2	-3	3	.	.	.
O=C1NC(=S)NC(=O)C1C/C=C/c1ccccc1	91	-7.0*[inhibitor]	-2	-3	-34	96	0	104
COC(=O)C(O)(c1ccc(NC(=S)NC(=O)c2ccc(Cl)cc2Cl)cc1)C(F)(F)F (configuration not stated)	148*	106	-3	-3	3	92	-4	102
Nc1ccc2c(c1)Cc1ccccc1-2	133*	107	1	-2	0	101	-1	100
Cc1cc(C=C(C#N)C#N)ccc1N1CCCC1	82	63*[inhibitor]	-2	-1	-12	83	-10	92
CN(C)C(=O)Oc1ccc(-c2cn3cc(Cl)ccc3n2)cc1	91	93	1	-2	-2	.	.	.
O=[As](O)(O)c1ccc(N=Nc2ccc(O)cc2)cc1	103	100	-5	5.1*	4	.	.	.
Cc1[nH]c2ccc(OC(F)(F)F)cc2c1CCNCc1ccc(Cl)cc1	101	174*	-2	-2	37*	195	43	106
CCOC(=O)c1c(-n2c(C)cc(/C=C3/C(=O)NC(=O)N(CC)C3=O)c2C)sc2c1CCCC2	102	88	-2	-3	2	.	.	.
CCOc1ccc(-c2cc(C)[n+](CCO)c(-c3ccc(OCC)cc3)c2)cc1	101	113	-4	-3	9	.	.	.
CCN(CC)c1ccc(/C=C/[N+](=O)[O-])cc1	96	82	3	6.5*	-4	.	.	.
COc1cccc(N2C(=O)NC(=O)/C(=C/c3ccc4c(c3)Cc3ccccc3-4)C2=O)c1	100	90	-1	-1	-5	.	.	.
NCCc1c[nH]c2ccccc12	92	138*	0	0	11	113	9	103
CCN1C(=O)NC(=O)/C(=C/c2cc(C)n(-c3sc(C)c(C)c3C#N)c2C)C1=O	130*	102	-1	2	1	99	10	101
CN1CC(C(=O)c2ccc(Cl)cc2)C(c2ccccc2)C1 (configuration not stated)	99	106	-1	-2	4	.	.	.
c1ccc(C(OCCN2CCNCC2)c2ccccc2)cc1	98	104	-1	-4	2	.	.	.
ON1C2CCCCC2N(O)C1c1ccccc1 (configuration not stated)	22*[inhibitor]	33*[inhibitor]	-4	-3	-33	103	3	103
SMILES	MEKK3 PB1 HTS	MEKK2wt PB1 HTS	VIM-2 inhibitor	IMP-1 inhibitor	MEKK2mut PB1 HTS	MEKK2wt confirm	MEKK2mut-MEK5	MEKK3-MEK5 inh
OC(c1ccccc1)(c1ccccc1)C1CCNCC1	101	136*	-3	-5	9	105	7	101
Cc1ccc2[nH]c(C)c(CCNCc3ccco3)c2c1	103	127	-2	-2	13	.	.	.
O=C(COc1ccc(Cl)cc1)N1CCN(Cc2ccccc2)CC1	119	113	-2	-3	9	.	.	.
CCCCCCCSc1cc(OC)c(CCNC)cc1OC	92	149*	-3	-1	23	130	11	81
CN(C)c1ccc(/C=C/C=C/c2sc3ccccc3[n+]2C)cc1	98	4.0*	-3	-5	8	.	.	.
CC(=O)N1CC(=O)Nc2ccc(C)cc2C1c1ccccc1 (configuration not stated)	109	107	-2	-5	9	.	.	.
c1ccc(C2N3CCCN23)cc1 (configuration not stated)	108	112	-1	-1	8	.	.	.
CCOC(=O)C(O)(c1ccc(NC(=S)NC(=O)c2ccc(Cl)cc2Cl)c(C)c1)C(F)(F)F (configuration not stated)	147*	102	-3	-1	1	92	-8	94
O=C1C2CCCN2C(c2ccc(Cl)c(Cl)c2)N1c1ccccn1 (configuration not stated)	110	112	-3	-3	5	.	.	.
COc1ccc2c(c1)c(C(=O)CN1CCN(C)CC1)c(C)n2Cc1ccccc1	103	141*	4	1	23	163	53	108
COc1cccc(N2C(=O)/C(=C/c3ccc(C)o3)C(=O)NC2=S)c1	104	99	-1	3	0	.	.	.
CCn1c(O)c(/C=N/N2CCOCC2)c(=O)n(CC)c1=S	143*	102	-5	-3	0	102	-4	103
